# Measurements published in paper PMC12082725 (Journal of Enzyme Inhibition and Medicinal Chemistry, 2025).
# Like-named read-outs stand apart in the source and are kept apart here.
# How the values were obtained:
# [1] = biological target: SARS-CoV-2 NP-RNA interaction (Severe acute respiratory syndrome coronavirus 2, UniProt P0DTC9); assay: biochemical; assay type: biochemical; details: for inhibition rate of the NP-RNA interaction: compound at 50 μM
# [2] = biological target: SARS-CoV-2 NP NTD (Severe acute respiratory syndrome coronavirus 2, UniProt P0DTC9); assay: BLI binding of compounds to NP NTD; details: NP NTD (residues 44 to 174)
# [3] = biological target: RNA-induced LLPS of the NP (Severe acute respiratory syndrome coronavirus 2, UniProt P0DTC9); assay type: biochemical, SARS-CoV-2
# [4] = biological target: SARS-CoV-2 NP (Severe acute respiratory syndrome coronavirus 2, UniProt P0DTC9); assay: BLI binding of compounds to full-length NP
# Outline: (§1)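 Target was recombinant E. coli-expressed SARS-CoV-2 NP, either CTD or full-length (1–419). Protein at 0.39 mg/ml was biotinylated for 30 min at RT, then loaded at 100 μg/ml onto streptavidin sensors for 20 min. After a 60 s baseline, increasing test compound concentrations gave 120 s association and 300 s dissociation. Run in PBS/0.01% Tween-20 at 30 °C; double-reference subtracted; KD from a global 1:1 Langmuir fit.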
# [5] = biological target: SARS-CoV-2 NP CTD (Severe acute respiratory syndrome coronavirus 2, UniProt P0DTC9); assay: BLI binding of compounds to NP CTD
# Outline: as §1
# [6] = biological target: NP NTD; details: read-out: Kd, NP NTD; via bio-layer interferometry assay; ref [28]; cited from earlier work
structure (smiles),measurement,setting,value
COc1ccc(CC(C)NCC(O)c2ccc(O)c(NC=O)c2)cc1 (centres unmarked) [formoterol],inhibitory effect on NP-RNA interaction (in words),"[1]; HTRF, 50 μM",neither compound affected
CC(C)[N+]1(C)[C@@H]2CC[C@H]1C[C@@H](OC(=O)C(CO)c1ccccc1)C2 (some centres unmarked) [ipratropium bromide],inhibitory effect on NP-RNA interaction (in words),"[1]; HTRF, 50 μM",neither compound affected
COc1ccc2cc([C@H](C)C(=O)O)ccc2c1 [naproxen],inhibitory effect on NP-RNA interaction (in words),[1],did not inhibit
O=C(O)c1cc(O)c2c(c1)[C@H]([C@H]1c3cc(C(=O)O)cc(O)c3C(=O)c3c(O[C@@H]4O[C@H](CO)[C@@H](O)[C@H](O)[C@H]4O)cccc31)c1cccc(O[C@@H]3O[C@H](CO)[C@@H](O)[C@H](O)[C@H]3O)c1C2=O [sennoside A],binding to NP NTD,[2],neither sennoside A nor sennoside B bound
same,inhibition of RNA-induced LLPS of the NP,[3],relatively weaker activity
same,Kd,[4],962 ± 19 nM
same,Kd,[5],1820 ± 30 nM
same,IC50,[1],3170 ± 390 nM
same,inhibition rate of the NP-RNA interaction,[1]; HTRF,exceeding 98%
O=C(O)c1cc(O)c2c(c1)[C@@H]([C@H]1c3cc(C(=O)O)cc(O)c3C(=O)c3c(O[C@@H]4O[C@H](CO)[C@@H](O)[C@H](O)[C@H]4O)cccc31)c1cccc(O[C@@H]3O[C@H](CO)[C@@H](O)[C@H](O)[C@H]3O)c1C2=O [sennoside B],binding to NP NTD,[2],neither sennoside A nor sennoside B bound
same,inhibition of RNA-induced LLPS of the NP,[3],significantly inhibited
same,Kd,[4],765 ± 12 nM
same,Kd,[5],529 ± 16 nM
same,IC50,[1],1050 ± 230 nM
same,inhibition rate of the NP-RNA interaction,[1]; HTRF,exceeding 98%
Cc1ccc(C(=O)Nc2ccc(S(=O)(=O)O)c3cc(S(=O)(=O)O)cc(S(=O)(=O)O)c23)cc1NC(=O)c1cccc(NC(=O)Nc2cccc(C(=O)Nc3cc(C(=O)Nc4ccc(S(=O)(=O)O)c5cc(S(=O)(=O)O)cc(S(=O)(=O)O)c45)ccc3C)c2)c1 [suramin],Kd,[6],2740 nM
CCOC(=O)c1c(CSc2ccccc2)n(C)c2cc(Br)c(O)c(CN(C)C)c12 [umifenovir],inhibitory effect on NP-RNA interaction (in words),"[1]; HTRF, 50 μM",no inhibitory effect
